Assay outcomes: PubChem BioAssay, several laboratories
CCR6 antagonist: antagonists of human CCR6 receptor; AID 493098; CHO-K1 CCR6 PathHunter beta-arrestin, luminescence, CCL20-stimulated; hit rate 0.49% among 340,000; inhibition, % at 20 µM;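 active = compounds whose inhibition of the agonist-driven luminescence signal at 20 µM reaches about 50%, limit read from the data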;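 also: cells stimulated with CCL20 at 14 nM final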
Target sequence (P51684 whole entry, looked up): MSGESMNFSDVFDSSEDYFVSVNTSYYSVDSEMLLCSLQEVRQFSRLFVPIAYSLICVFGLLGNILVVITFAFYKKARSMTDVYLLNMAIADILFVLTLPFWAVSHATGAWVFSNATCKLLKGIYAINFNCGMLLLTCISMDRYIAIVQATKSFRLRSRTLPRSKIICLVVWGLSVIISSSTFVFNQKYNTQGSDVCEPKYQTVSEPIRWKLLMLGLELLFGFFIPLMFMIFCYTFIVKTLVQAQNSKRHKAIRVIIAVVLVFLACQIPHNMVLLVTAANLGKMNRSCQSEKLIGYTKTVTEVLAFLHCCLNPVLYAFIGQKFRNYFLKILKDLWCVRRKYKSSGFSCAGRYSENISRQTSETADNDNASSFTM
EBI2 block: blocks human EBI2 receptor beta-arrestin signaling. P32249. EBI2 beta-arrestin recruitment, luminescence, 7a,25-OHC stimulated. inhibition, % at 5 µM. hit rate 0.81% among 360,000. AID 651636; in the data active = inhibition above about 38%;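 also: enzyme fragment complementation signal reports receptor beta-arrestin coupling in cells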
HTR2A ag: mouse HTR2A agonism via beta-arrestin recruitment | hit rate 0.66% among 360,000 | CHO-K1 mHTR2A beta-arrestin complementation, luminescence; percent of 30 µM serotonin response | P35363 | activation, % at 7.6 µM;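 active = activation above a run cutoff, the mean activation of all tested compounds plus 3 SD, cut at about 14% in these data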
APJ ag: activates the human apelin receptor APJ | CHO-K1 APJ PathHunter beta-arrestin, luminescence; 0% DMSO wells, 100% apelin | activation, % at 20 µM | hit rate 0.11% among 330,000;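 active = activation more than six SD over the plate average, tested at 20 µM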
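Test system – PathHunter CHO-K1 APJ (AGTRL-1) beta-arrestin reporter cells · Input – 1000 cells/well · Compound – single test compound dose, 20 µM final, 1% DMSO · Times – compound stimulation 90 min at 25 °C, detection 60 min · Technique – beta-gal luminescence · Read-out basis – APJ–arrestin association signal · Control set – negative DMSO alone, positive Apelin-13 at 10 nM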
APJ antagonist: blocks the human apelin receptor APJ | CHO-K1 APJ beta-arrestin complementation, luminescence | inhibition, % at 20 µM | hit rate 0.32% among 330,000 | AID 2521;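 active = inhibition above about 40% at 20 µM, limit read from the data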;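 also: cells challenged with 10 nM apelin-13 agonist together with compound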
CXCR6 block: CXCR6 (human) receptor inhibition; O00574; CHO-K1 PathHunter CXCR6 beta-arrestin, luminescence; inhibition, % at 20 µM; hit rate 0.36% among 360,000; in the data active = inhibition above about 34%, passing the limit was not always enough;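 also: antagonist mode with CXCL16 agonist at 10 nM final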
MOR ag counter: OPRM1 agonism in mouse HTR2A counterscreen; U2OS OPRM1 beta-arrestin PathHunter, luminescence; DMSO 0%, DAMGO 9.3 µM 100%; AID 624380; hit rate 5.3% among 2,300; shares compounds with HTR2A ag; activation, % at 9.3 µM;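 active = mean activation above the mean of DMSO-only wells plus 3 SD, cut at about 0.5% in these data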
HTR2A ag conf: confirmation of mouse HTR2A serotonin receptor agonists; hit rate 19% among 2,300; AID 624381; shares compounds with HTR2A ag; CHO-K1 PathHunter beta-arrestin recruitment, luminescence; DMSO 0%, 30 µM serotonin 100%; activation, % at 7.6 µM;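 active = mean activation across triplicates above the hit threshold derived in the original primary screen, cut at about 15% in these data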
Hits are given with their value; i = inactive; nt = no result shown. A selection: hits, their analogues and other compounds. The true share with any hit is near 2.2%.

SMILES | CCR6 antagonist | EBI2 block | HTR2A ag | APJ ag | APJ antagonist | CXCR6 block | MOR ag counter | HTR2A ag conf
C[C@@H]1O[C@H](C2CCCC2)Cc2[nH]c(=S)[nH]c(=O)c21 | nt | i | i | nt | nt | i | nt | nt
O=c1[nH]c(CN2CCCC2)nc2sc3c(c12)CCC3 | i | i | i | i | i | i | nt | nt
CCN(C(=O)CSc1n[nH]c(N)n1)C1CCCCC1 | i | i | 16.8 | i | i | i | i | i
CCn1c(SCC(=O)Nc2ccc(OC)c(OC)c2)nc2c(c1=O)SCC2 | i | i | 17 | i | i | i | i | i
O=C(c1cccc(S(=O)(=O)NCc2ccccc2)c1)N1CCCCC1 | i | i | 19 | i | i | i | i | i
Cc1cccc(C)c1NC(=O)C(c1ccccc1)N1CCN(C/C=C/c2ccccc2)CC1 (stereo not given) | nt | i | i | nt | nt | i | nt | nt
O=C(CN1CCc2ccccc21)NN1CC(=O)N(c2ccccc2)CC1=O | i | i | 19 | i | i | i | i | i
CC(OC(=O)c1ccccc1Br)C(=O)Nc1nc(-c2cccc([N+](=O)[O-])c2)cs1 (stereo not given) | i | i | 17 | i | i | i | i | i
COc1ccccc1CN1CC(C(=O)NCCCCc2ccccn2)CCC1=O (stereo not given) | nt | i | i | nt | nt | i | nt | nt
COc1ccc(-c2csc(-n3ncc(C(=O)O)c3C(F)(F)F)n2)cc1 | i | i | 14.9 | i | i | i | i | i
COC(=O)C(C#N)c1nc2ccccc2nc1N1CCN(Cc2ccc3c(c2)OCO3)CC1 (stereo not given) | nt | nt | nt | i | i | nt | nt | nt
O=C(Nc1ccc(S(=O)(=O)N2CCCCCC2)cc1)c1ccco1 | i | i | 14.6 | i | i | i | i | i
CCN(Cc1ccccc1)c1ccccc1 | i | i | i | nt | nt | i | nt | nt
COc1c2c(cc3ccc(=O)oc13)CCO2 | i | i | 21 | i | i | i | i | i
CCc1nc2ccc(C(=O)Nc3cccc(NS(C)(=O)=O)c3)cn2c1N(C)CCN1CCOCC1 | nt | i | i | nt | nt | i | nt | nt
Cn1nnnc1SCC(=O)N1c2ccccc2Sc2ccccc21 | i | i | 39 | i | i | i | i | i
C=CCn1c(SCC(=O)NCC2CCCO2)nc2sc(CC)cc2c1=O (stereo not given) | i | i | 17 | i | i | i | i | i
CCN(CC)S(=O)(=O)c1ccc(C)c(C)c1 | i | i | i | i | i | i | nt | nt
COC(=O)c1ccc2c(=O)n(CCN3CCOCC3)c(SCC(=O)NCc3ccccc3)nc2c1 | i | i | 15.8 | i | i | i | i | i
Cc1csc(-c2nc3ccccc3n2C(C(=O)Nc2c(C)cccc2C)C2CC2)c1 (stereo not given) | nt | i | i | nt | nt | nt | nt | nt
CCOC(=O)N1CCN(S(=O)(=O)/C=C/c2ccccc2)CC1 | i | i | i | i | i | i | nt | nt
Cc1ccccc1NS(=O)(=O)c1ccc(C(=O)N2CCN(S(=O)(=O)c3ccccc3)CC2)cc1 | i | i | 15 | i | i | i | i | i
CNC(=O)c1cnn(-c2nc(-c3ccc(OC)cc3)cs2)c1C(F)(F)F | i | i | i | i | i | i | nt | nt
COc1ccccc1CNS(=O)(=O)c1ccc2c(c1)NC(=O)CO2 | i | i | 16 | i | i | i | i | i
Cc1ccc(S(=O)(=O)N2CCOCC2)cc1NC(=O)COC(=O)c1ccc2c(c1)OCCO2 | i | i | 17.1 | i | i | i | i | i
COc1ccccc1NC(=O)CSc1ccc(-c2ccccn2)nn1 | i | i | i | i | i | i | nt | nt
CC(C)(C)CN1C(=O)C(=O)NC[C@@H]1CC1CCCCC1 | nt | i | i | nt | nt | i | nt | nt
